In the library only some 1.6% were active in any assay of this set; here they are far more common.
JMJD2C inh = inhibitors of human GASC-1 (JMJD2C) demethylase; GST-JMJD2C(1-420) H3K9me3 demethylation, DELFIA europium; actives 0.069% (n = 330,000); inhibition, % at 2.35 µM;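 active means more than half of a compound's replicate wells show inhibition beyond 50%, single wells judged on their own value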;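 further: signal counts dimethyl H3K9 product captured on neutravidin plate; 0% = median of DMSO wells and 100% = 0.3 times that DMSO median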
UBC9 SUMO inh = blocks human SUMOylation mediated by UBC9; actives 0.36% (n = 290,000); P63279; HTRF SUMOylation assay, SAE1/SAE2 + UBC9, in vitro; inhibition, % at 35 µM; in the data active means inhibition above about 50%, passing the limit was not always enough
TDP2 absorb = blocks human TDP2 phosphodiesterase activity; O95551; recombinant TDP2, T5PNP hydrolysis, p-nitrophenol absorbance 415 nm; inhibition, % at 12.8 µM; actives 0.34% (n = 370,000); AID 720702;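 active means inhibition above the mean of all tested compounds plus 3 SD, set per campaign, cut at about 25% in these data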;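 further: 0% = DMSO with enzyme and 100% = buffer with substrate but no TDP2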
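System – recombinant human TDP2 · Amount – 120 nM TDP2 per well · Buffer or medium – Mg2+-containing Tris-HCl buffer, pH 7.5 · Reagent – T5PNP substrate, 5 mM · Dosing – 12.8 µM single point, 1% DMSO · Incubation – 2 h at 37 °C · Measured by – epi absorbance · Read-out basis – percent inhibition · Benchmarks – high control without enzyme, low control DMSO plus TDP2 · Repeats – singlicate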
Apaf-1 inh = inhibitors of human Apaf-1 apoptosome | O14727 | reconstituted apoptosome caspase-3 activity, DEVD-Rh110 fluorescence | inhibition, % at 20 µM | actives 0.71% (n = 330,000) | AID 489030; active means inhibition of at least 40% at 20 µM;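 further: plate controls were DMSO wells for no effect and DEVD-CHO caspase inhibitor wells for full effect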
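Medium: Hepes buffer, pH 7.5 / System: biochemical Apaf-1 apoptosome reconstitution / Measured by: Rh110 fluorescence, excitation 480 nm, emission 540 nm / Times: compound with Apaf-1, dATP, procaspase-3 30 min, then 50 min reaction, room temperature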
GSTO1 inh = blocks human GSTO1 in RBBP9 counter-screen; P78417; recombinant GSTO1, activity-based probe fluorescence polarization; inhibition, % at 5.96 µM; actives 1.1% (n = 300,000);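 active means inhibition above the campaign mean inhibition plus 3 SD, cut at about 35% in these data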;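 further: 0% = GSTO1-1 with DMSO and 100% = wells lacking GSTO1-1 enzyme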
PAD4 FP inh = PAD4 (human) enzyme inhibition. Q9UM07. recombinant PAD4, RCA probe fluorescence polarization. inhibition, % at 6.36 µM. actives 0.41% (n = 330,000). AID 485272;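 active means percent inhibition above a cutoff equal to the mean of all tested compounds plus 3 SD, cut at about 15% in these data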;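 further: 0% = PAD4 with RCA probe and DMSO and 100% = probe without PAD4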
Target sequence (Q9UM07 whole entry, looked up): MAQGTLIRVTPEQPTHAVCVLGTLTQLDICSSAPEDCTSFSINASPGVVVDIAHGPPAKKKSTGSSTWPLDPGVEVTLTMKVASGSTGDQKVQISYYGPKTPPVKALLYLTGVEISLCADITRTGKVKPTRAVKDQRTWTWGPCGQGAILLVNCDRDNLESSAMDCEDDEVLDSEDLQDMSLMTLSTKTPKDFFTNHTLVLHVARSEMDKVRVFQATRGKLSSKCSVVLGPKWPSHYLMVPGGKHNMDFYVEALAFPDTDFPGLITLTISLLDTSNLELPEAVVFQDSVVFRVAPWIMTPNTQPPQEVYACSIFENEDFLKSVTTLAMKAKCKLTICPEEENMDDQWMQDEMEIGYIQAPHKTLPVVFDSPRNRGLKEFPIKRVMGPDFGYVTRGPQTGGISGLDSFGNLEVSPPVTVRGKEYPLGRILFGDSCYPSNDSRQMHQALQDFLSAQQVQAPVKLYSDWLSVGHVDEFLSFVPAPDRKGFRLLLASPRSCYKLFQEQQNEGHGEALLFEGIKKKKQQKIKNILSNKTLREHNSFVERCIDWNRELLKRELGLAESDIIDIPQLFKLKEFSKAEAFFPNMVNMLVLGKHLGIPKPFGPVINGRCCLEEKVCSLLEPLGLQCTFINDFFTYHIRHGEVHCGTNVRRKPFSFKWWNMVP
* hit, by the source's call; ? = inconclusive; . = not tested or not shown.

SMILES | JMJD2C inh | UBC9 SUMO inh | TDP2 absorb | Apaf-1 inh | GSTO1 inh | PAD4 FP inh
CCN(CC)CCNS(=O)(=O)c1ccc2c3c(cccc13)C(=O)N2 | -6 | 58* | -2 | -16 | 2 | -5
O=C(CSc1nnc(-c2cccnc2)n1-c1ccccc1)Nc1cccc2ccccc12 | . | . | -6 | . | . | .
Cc1ccc(N2C(=O)c3ccccc3C2C(=O)c2cc(C)ccc2O)cc1 (stereo not drawn) | -8 | 4 | -12 | 10 | 35* | 5
COCCCNC(=O)C[C@H]1C[C@@]2(C(=O)OC)C(=C[C@H](C(C)C)O[C@@H]2C2CC2)N(CCC2=CCCCC2)C1=O | . | . | 11 | . | . | .
C=CC[C@@H]1NN2C(=O)[C@@H](CCCC)[C@@H]3c4ccccc4C=NN3[C@@H]2c2ccccc21 | . | . | 1 | . | . | .
O=C(Nc1ccccc1)/C(=C\c1ccccc1)NC(=O)c1ccco1 | -11 | 1 | 9 | -16 | 3 | -3
Cc1ccc2c(c1)-c1ccccc1S(=O)(=O)N2 | -4 | 0 | -1 | -8 | 3 | 0
O=C(OCc1cc(Cl)ccc1OC(F)F)c1cncc(Br)c1 | 4 | -16 | 6 | 8 | 7 | -3
Cc1cccc(Cn2cc(CN3CC(N(C)CCCOC(=O)c4cc(C)cc(C)c4)CS3(=O)=O)nn2)c1 (stereo not drawn) | . | . | 2 | . | . | .
Cc1ccc(NC(=O)/C=C/C(=O)O)c([N+](=O)[O-])c1 | 3 | 6 | 3 | -20 | 3 | -2
Cn1c(=O)oc2cc(S(=O)(=O)NCCc3ccccc3)ccc21 | 8 | -2 | 2 | -6 | 35* | 4
CCCn1c(SCC(=O)Nc2ccc(Cl)cn2)nnc1C1CC1 | -8 | 7 | -12 | -6 | -6 | -4
O=[N+]([O-])c1cc(/C=N\Nc2nccs2)ccc1O | 0 | 70* | . | . | . | .
CCc1ccc(/C=C/C(=O)C2C(=O)c3ccccc3C2=O)cc1 | 8 | 4 | -1 | 39 | -23 | -2
CC(=O)c1ccc(N2CCN(C(=O)c3ccc(Cn4c(=S)[nH]c5ccc(N6CCOCC6)cc5c4=O)cc3)CC2)cc1 | 28 | -40 | -7 | 2 | 35* | -1
CC(C)c1onc(C(=O)NCc2ccccc2)c1[N+](=O)[O-] | -1 | 2 | 2 | -34 | 37* | -2
C#CCOCCOCCOCCNc1nc(N2CCN(C(=O)CCCCCCCCCCNC(=O)[C@H](CCCCN)n3cc(C)nn3)CC2)nc(N2CCN(C(=O)CCCCCCCCCCNC(=O)[C@H](CCCCN)n3cc(CCCC(=O)O)nn3)CC2)n1 | . | . | . | 63* | -1 | 3
COc1ccc(CNC(=O)c2c(N)n(CCCN3CCOCC3)c3nc4ccccc4nc23)cc1 | -8 | 94 | 2 | 87* | 5 | 0
CCCNC(=O)C[C@H]1CC[C@H]2[C@@H](COc3ccc(NC(=O)c4cncs4)cc3C(=O)N2C)O1 | . | . | 4 | . | . | .
CCCCN1Cc2c(nc3cc(-c4ccco4)[nH]n3c2=O)C1=O | 17 | 92* | -16 | 6 | -59 | 5
O=C(Nc1ccc(Nc2ccncc2)cc1)c1ccc(Nc2ccnc3ccc([N+](=O)[O-])cc23)cc1 | -11 | 69* | 8 | . | . | .
c1coc(C2Nc3cccc4cccc(c34)N2)c1 | 5 | ? | . | 31 | 50* | -3
CC(C)N1CC(C(=O)Nc2ccc(Br)c(Cl)c2)CC1=O (stereo not drawn) | 69* | 7 | 2 | 8 | -3 | 3
COc1ccc(/C=C2/C(=O)N(c3c(F)c(F)c(F)c(F)c3F)N=C2C)cc1 | 8 | 7 | 23 | 54* | -6 | -9
COC(=O)[C@]12C[C@H](CC(=O)NCC34CC5CC(CC(C5)C3)C4)C(=O)N(CCc3ccc(OC)c(OC)c3)C1=C[C@H](C(C)(C)C)O[C@@H]2C | . | . | -7 | . | . | .
O=C(NNc1cc(N2CCOCC2)nc(N2CCOCC2)n1)c1ccc(Cl)c(Cl)c1 | 1 | 78 | -13 | 40 | 1 | -1
O=c1c2ccccc2nc2n1CCCCC2 | 35 | 9 | -2 | -4 | 22 | 4
COC(=O)C[C@H]1CC[C@H]2[C@H](COc3ccc(NS(=O)(=O)c4ccccc4C)cc3C(=O)N2C)O1 | . | . | -3 | . | . | .
COc1ccccc1-c1oc2ccccc2c1C#CC1(O)CCCCC1 | 1 | . | 3 | 21 | . | -6
